Test results from ChEMBL document CHEMBL1125715, “Novel 5-HT3 antagonists. Indole oxadiazoles” (J Med Chem, 1991).

Biological target: T1, Serotonin 3 (5-HT3) receptor (Rattus norvegicus, UniProt P35563+Q9JJ16)
T1 sequence (P35563 whole entry): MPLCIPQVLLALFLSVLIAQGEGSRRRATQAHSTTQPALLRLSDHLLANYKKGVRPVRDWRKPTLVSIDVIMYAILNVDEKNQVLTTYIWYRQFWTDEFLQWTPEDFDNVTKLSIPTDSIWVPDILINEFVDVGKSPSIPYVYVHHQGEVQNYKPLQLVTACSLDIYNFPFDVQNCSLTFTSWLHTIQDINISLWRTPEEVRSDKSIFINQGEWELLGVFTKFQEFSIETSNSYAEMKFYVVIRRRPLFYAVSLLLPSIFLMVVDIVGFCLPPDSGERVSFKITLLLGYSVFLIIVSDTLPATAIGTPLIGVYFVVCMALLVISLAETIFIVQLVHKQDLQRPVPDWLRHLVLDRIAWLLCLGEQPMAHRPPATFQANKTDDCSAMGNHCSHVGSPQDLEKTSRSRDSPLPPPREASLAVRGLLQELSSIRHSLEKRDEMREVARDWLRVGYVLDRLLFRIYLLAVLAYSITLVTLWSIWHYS
T1 sequence (Q9JJ16 whole entry): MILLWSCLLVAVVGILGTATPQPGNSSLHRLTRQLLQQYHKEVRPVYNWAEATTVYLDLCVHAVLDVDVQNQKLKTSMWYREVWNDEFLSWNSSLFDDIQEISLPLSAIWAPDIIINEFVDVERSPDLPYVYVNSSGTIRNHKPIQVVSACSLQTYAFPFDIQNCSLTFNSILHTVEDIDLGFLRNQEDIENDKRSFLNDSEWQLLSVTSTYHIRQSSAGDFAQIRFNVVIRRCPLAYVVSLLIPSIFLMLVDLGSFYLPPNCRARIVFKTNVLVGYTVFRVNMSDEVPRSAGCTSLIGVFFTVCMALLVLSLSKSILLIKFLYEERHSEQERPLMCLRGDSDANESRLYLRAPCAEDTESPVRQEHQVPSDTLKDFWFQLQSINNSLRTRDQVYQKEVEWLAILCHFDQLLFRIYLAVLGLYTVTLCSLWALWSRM
Test: Compound was evaluated for the displacement of [3H]-Q-ICS 205-930 binding to 5-hydroxytryptamine 3 receptor in rat brain membranes
Assay type: cell membranes
In short: (§1)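 Rat cortical membranes from male Sprague-Dawley rats (250-300 g): sucrose homogenization, differential centrifugation, washed in 2.5 mM Hepes, made fresh on the day. About 400 µg protein incubated on ice (4 °C, 15 min) with 0.5-0.7 nM [3H]Q-ICS 205-930 in 10 mM Hepes pH 7.1 containing pargyline and ascorbate. Nonspecific binding defined with 10 µM MDL 72222.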

Compared with Cc1[nH]c2ccc(O)cc2c1CCN, CN1[C@@H]2CC[C@H]1C[C@@H](OC(=O)c1cc(Cl)cc(Cl)c1)C2 [BEMESETRON] is 29-fold lower in IC50: 646 nM for the first, 21.9 nM for the second. The second is the more potent here.

Biological target: T1, Serotonin 3 (5-HT3) receptor
Test: Displacement of [3H]-Q-ICS 205-930 binding to 5-hydroxytryptamine 3 receptor recognition sites in rat brain membranes.
Assay type: cell membranes
In short: as §1

Going from Cn1cc(-c2noc(C34CCN(CC3)CC4)n2)c2ccccc21 to Cn1cc(-c2noc(C3CN4CCC3CC4)n2)c2ccccc21 (centres undefined), the IC50 falls from 4.27 nM to 1.38 nM (3.1-fold).

First: Oc1ccccc1-c1noc(C2CN3CCC2CC3)n1 (centres undefined)
Second: COc1ccccc1-c1noc(C2CN3CCC2CC3)n1 (centres undefined)
The IC50 of the first is 3.7-fold lower: 41.7 nM for the first, 155 nM for the second. The first is the more potent here.

CN1CCC(c2nc(-c3cn(C)c4ccccc34)no2)CC1 and CN1CCCC(c2nc(-c3cn(C)c4ccccc34)no2)C1 (centres undefined) are within 1.5-fold of each other in IC50: 13.2 nM for the first, 12.9 nM for the second.

Cn1cc(-c2noc(C3CC[N+](C)(C)CC3)n2)c2ccccc21 and Cn1cc(-c2noc(C3CCC[N+](C)(C)C3)n2)c2ccccc21 (centres undefined) are within 1.5-fold of each other in IC50: 35.5 nM for the first, 34.7 nM for the second.

Compared with Cc1ccc2c(c1)c(-c1noc(C3CN4CCC3CC4)n1)cn2C (centres undefined), Cn1cc(-c2noc(C3CN4CCC3CC4)n2)c2cc(F)ccc21 (centres undefined) is 7.2-fold lower in IC50: 331 nM for the first, 45.7 nM for the second.

First: Cn1cc(-c2noc(CCN)n2)c2ccccc21
Second: Cn1cc(-c2noc(CN)n2)c2ccccc21
The IC50 of the first is 4.2-fold lower: 67.6 nM for the first, 282 nM for the second.

Going from c1ccc2[nH]c(-c3noc(C4CN5CCC4CC5)n3)cc2c1 (centres undefined) to c1ccc2c(-c3noc(C4CN5CCC4CC5)n3)c[nH]c2c1 (centres undefined), the IC50 falls from 692 nM to 2.69 nM (260-fold).

Compared with c1ccc2c(-c3noc(C4CN5CCC4CC5)n3)cccc2c1 (centres undefined), c1ccc2cc(-c3noc(C4CN5CCC4CC5)n3)ccc2c1 (centres undefined) is 23-fold higher in IC50: 63.1 nM for the first, 1480 nM for the second. The first is the more potent here.

Going from CNCc1nc(-c2cn(C)c3ccccc23)no1 to CNCCc1nc(-c2cn(C)c3ccccc23)no1, the IC50 falls from 1000 nM to 85.1 nM (12-fold). The second is the more potent here.

Going from CN(C)Cc1nc(-c2cn(C)c3ccccc23)no1 to CN(C)CCc1nc(-c2cn(C)c3ccccc23)no1, the IC50 falls from 166 nM to 13.8 nM (12-fold). The second is the more potent here.

First: C=CCn1cc(-c2noc(C3CN4CCC3CC4)n2)c2ccccc21 (centres undefined)
Second: Cn1cc(-c2noc(C3CN4CCC3C4)n2)c2ccccc21 (stereo in doubt; 12u)
The IC50 of the first is 2.9-fold higher: 21.9 nM for the first, 7.59 nM for the second. The second is the more potent here.

Going from CN(C)CCCc1nc(-c2cn(C)c3ccccc23)no1 to Cn1cc(-c2noc(C[N+](C)(C)C)n2)c2ccccc21, the IC50 falls from 191 nM to 0.708 nM (270-fold).

Going from Cc1cccc2c(-c3noc(C4CN5CCC4CC5)n3)cn(C)c12 (centres undefined) to Cn1cc(-c2noc(C3CN4CCC3C4)n2)c2ccccc21 (stereo in doubt; 12v), the IC50 falls from 95.5 nM to 1.05 nM (91-fold).

First: c1ccc2c(-c3noc(C4CN5CCC4CC5)n3)[nH]nc2c1 (centres undefined)
Second: c1ccc2ncc(-c3noc(C4CN5CCC4CC5)n3)cc2c1 (centres undefined)
The IC50 of the first is 85-fold lower: 17.8 nM for the first, 1510 nM for the second.

First: Cn1cc(-c2nc(C3CN4CCC3CC4)no2)c2ccccc21 (centres undefined)
Second: Cn1cc(-c2noc(CC3CN4CCC3CC4)n2)c2ccccc21 (centres undefined)
The IC50 of the first is 1.9-fold lower: 29.5 nM for the first, 55 nM for the second.

Going from CN1CCC=C(c2csc(-c3cn(C)c4ccccc34)n2)C1 to CN1CCC=C(c2nc(-c3cn(C)c4ccccc34)no2)C1, the IC50 falls from 5890 nM to 209 nM (28-fold). The second is the more potent here.

First: Cn1c(-c2noc(C3CN4CCC3CC4)n2)cc2ccccc21 (centres undefined)
Second: c1ccc(-c2noc(C3CN4CCC3CC4)n2)cc1 (centres undefined)
The IC50 of the first is 3.4-fold higher: 676 nM for the first, 200 nM for the second. The second is the more potent here.

Cn1cc(-c2noc(C3=CCCNC3)n2)c2ccccc21 and Cn1cc(-c2noc(CCN3CCCCC3)n2)c2ccccc21 are within 1.5-fold of each other in IC50: 468 nM for the first, 372 nM for the second.

CN1C2CCC1CC(c1nc(-c3cn(C)c4ccccc34)no1)C2 (centres undefined) and CN1CC2CCC1C(c1nc(-c3cn(C)c4ccccc34)no1)C2 (stereo in doubt; 12y) are within 1.5-fold of each other in IC50: 191 nM for the first, 224 nM for the second.

Going from Cn1cc(-c2noc(C3CC4CCN3CC4)n2)c2ccccc21 (centres undefined) to CN1CC2CCC1C(c1nc(-c3cn(C)c4ccccc34)no1)C2 (stereo in doubt; 12z), the IC50 falls from 129 nM to 85.1 nM (1.5-fold).

First: Oc1ccc(-c2noc(C3CN4CCC3CC4)n2)cc1 (centres undefined)
Second: COc1ccc(-c2noc(C3CN4CCC3CC4)n2)cc1 (centres undefined)
The IC50 of the first is 11-fold lower: 148 nM for the first, 1580 nM for the second. The first is the more potent here.

Compared with CN1CC=C(c2nnc(-c3cn(C)c4ccccc34)o2)CC1, Cn1cc(-c2nsc(C3CC4CCN3C4)n2)c2ccccc21 (stereo in doubt; 26) is 36-fold lower in IC50: 501 nM for the first, 14.1 nM for the second.

First: COc1cccc(-c2noc(C3CN4CCC3CC4)n2)c1 (centres undefined)
Second: Oc1cccc(-c2noc(C3CN4CCC3CC4)n2)c1 (centres undefined)
The IC50 of the first is 6.5-fold lower: 12.6 nM for the first, 81.3 nM for the second. The first is the more potent here.

Going from c1cncc(-c2noc(C3CN4CCC3CC4)n2)c1 (centres undefined) to Cn1cc(-c2noc(C3CC4CCC3NC4)n2)c2ccccc21 (stereo in doubt; 12s), the IC50 falls from 2950 nM to 89.1 nM (33-fold). The second is the more potent here.

Going from Cn1cc(-c2noc(C3CC4CCC3NC4)n2)c2ccccc21 (stereo in doubt; 12t) to Cn1cc(-c2nsc(C3CC4CCN3C4)n2)c2ccccc21 (stereo in doubt; 27), the IC50 rises from 13.2 nM to 20.4 nM (1.5-fold).

Tested on: not listed separately
Test: pKa value of the compound
Assay type: physicochemical

CN1CCC=C(c2nc(-c3cn(C)c4ccccc34)no2)C1 showed a pKa of 7.2.

Tested on: not listed separately
Test: pKa value of the compound.
Assay type: physicochemical

First: CNCc1nc(-c2cn(C)c3ccccc23)no1
Second: CNCCc1nc(-c2cn(C)c3ccccc23)no1
The pKa of the first is lower: 6.5 for the first, 8.8 for the second.

First: CN(C)Cc1nc(-c2cn(C)c3ccccc23)no1
Second: CN(C)CCc1nc(-c2cn(C)c3ccccc23)no1
The pKa of the first is lower: 5.6 for the first, 7.7 for the second.

First: Cn1cc(-c2noc(CN)n2)c2ccccc21
Second: Cn1cc(-c2noc(C3=CCCNC3)n2)c2ccccc21
The pKa of the first is lower: 6.4 for the first, 7.9 for the second.
